# Measured values reported in ChEMBL document CHEMBL1949596, “Chromophenazines from the terrestrial Streptomyces sp. Ank 315” (2012).
# Activity calls are given as the source filed them. The calls are words filed in the database; no cut-off is given here.
# Assays:
# Rhizomucor miehei = test: Antimicrobial activity against Mucor miehei by agar diffusion method; type: functional
# Procedure, shortened: (§1)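 Pure compounds applied to paper disks at 40 μg/disk and tested by agar diffusion against Bacillus subtilis, Escherichia coli, Staphylococcus aureus and the fungus Mucor miehei (Tü284). Activity was read from the agar plates.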
# Escherichia coli = test: Antimicrobial activity against Escherichia coli by agar diffusion method; type: functional; procedure, shortened: as §1
# Bacillus subtilis = test: Antimicrobial activity against Bacillus subtilis by agar diffusion method; type: functional; procedure, shortened: as §1
# Staphylococcus aureus = test: Antimicrobial activity against Staphylococcus aureus by agar diffusion method; type: functional, organism-based; procedure, shortened: as §1
smiles,measurement,setting,value
CC(C)=CCN1c2ccccc2Nc2c(C(=O)O)cc(C(=O)c3ccccc3)cc21 [CHROMOPHENAZINE D],inhibition zone (IZ),Rhizomucor miehei,10 mm
same,inhibition zone (IZ),Escherichia coli,10 mm
same,inhibition zone (IZ),Bacillus subtilis,10 mm
CC(C)=CCn1c2cc(=O)c3cc(C)ccc3c-2nc2ccccc21,Activity,Rhizomucor miehei,inactive
same,Activity,Escherichia coli,inactive
same,Activity,Staphylococcus aureus,inactive
same,Activity,Bacillus subtilis,inactive
CC(C)=CCn1c2cc(=O)c3cc(C)ccc3c-2nc2c(C(=O)O)cccc21,Activity,Rhizomucor miehei,inactive
same,Activity,Escherichia coli,inactive
same,Activity,Staphylococcus aureus,inactive
same,Activity,Bacillus subtilis,inactive
CC(C)=CCc1cc(=O)cc2n(C)c3cccc(C(=O)O)c3nc1-2,Activity,Rhizomucor miehei,inactive
same,Activity,Escherichia coli,inactive
same,Activity,Staphylococcus aureus,inactive
same,Activity,Bacillus subtilis,inactive
CC(C)=CCn1c2cc(=O)ccc-2nc2c(C(N)=O)cccc21,Activity,Rhizomucor miehei,inactive
same,Activity,Escherichia coli,inactive
same,Activity,Staphylococcus aureus,inactive
same,Activity,Bacillus subtilis,inactive
CC(C)=CCN1c2cc(C(=O)c3ccccc3)ccc2Nc2c(C(N)=O)cc(C(=O)c3ccccc3)cc21,Activity,Rhizomucor miehei,inactive
same,Activity,Escherichia coli,inactive
same,Activity,Staphylococcus aureus,inactive
same,Activity,Bacillus subtilis,inactive
